Laboratory results: ChEMBL document CHEMBL5705890, “Antitumor activity of an allosteric inhibitor of centromere-associated protein-E” (Proc Natl Acad Sci U S A, 2010)

Legend:
[1] = system: D283 Med; test: Anticancer activity against human D283 Med cells assessed as cell growth inhibition measured after 72 hrs by DAPI staining based analysis; type: functional
Summary of the method: (§1)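 Cells seeded, DAPI-stained DNA content of fixed cells read by imaging 24 h after seeding (T0), and again after a further 72 h exposure to a range of drug concentrations (T72). T72 values were normalized to T0. Curve fits gave the concentration producing 50% growth inhibition relative to T0 and Ymax (GI50).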

[2] = Anticancer activity against human UM-SCC-12 cells assessed as cell doubling measured for 72 hrs by DAPI staining based analysis; type: functional
[3] = target: Centromere-associated protein E (Homo sapiens, UniProt Q02224, I182L/K184T/T183A); test: Binding affinity to human CENP-E I182L/T183A/K184T mutant assessed as inhibition constant
[4] = system: AN3-CA; test: Anticancer activity against human AN3-CA cells assessed as cell doubling measured for 72 hrs by DAPI staining based analysis; type: functional
[5] = system: HuT78; test: Anticancer activity against human HuT78 cells assessed as cell growth inhibition measured after 72 hrs by DAPI staining based analysis; type: functional
[6] = system: HEC-1-A; test: Anticancer activity against human HEC-1-A cells assessed as cell growth inhibition measured after 72 hrs by DAPI staining based analysis; type: functional
[7] = system: RKO; test: Anticancer activity against human RKO cells assessed as cell doubling measured for 72 hrs by DAPI staining based analysis; type: functional
[8] = system: OVCAR-8; test: Anticancer activity against human OVCAR-8 cells assessed as cell growth inhibition measured after 72 hrs by DAPI staining based analysis; type: functional
[9] = system: SW 954; test: Anticancer activity against human SW 954 cells assessed as cell growth inhibition measured after 72 hrs by DAPI staining based analysis; type: functional
[10] = system: SK-NEP-1; test: Anticancer activity against human SK-NEP-1 cells assessed as cell doubling measured for 72 hrs by DAPI staining based analysis; type: functional
[11] = system: HT-3; test: Anticancer activity against human HT-3 cells assessed as cell doubling measured for 72 hrs by DAPI staining based analysis; type: functional
[12] = system: HPAF-II; test: Anticancer activity against human HPAF-II cells assessed as cell growth inhibition measured after 72 hrs by DAPI staining based analysis; type: functional
[13] = system: BHT-101; test: Anticancer activity against human BHT-101 cells assessed as cell doubling measured for 72 hrs by DAPI staining based analysis; type: functional
[14] = system: SNU-16; test: Anticancer activity against human SNU-16 cells assessed as cell doubling measured for 72 hrs by DAPI staining based analysis; type: functional
[15] = system: RL; test: Anticancer activity against human RL cells assessed as cell doubling measured for 72 hrs by DAPI staining based analysis; type: functional
[16] = system: RL95-2; test: Anticancer activity against human RL95-2 cells assessed as cell doubling measured for 72 hrs by DAPI staining based analysis; type: functional
[17] = system: SW780; test: Anticancer activity against human SW780 cells assessed as cell doubling measured for 72 hrs by DAPI staining based analysis; type: functional
[18] = system: SK-MEL-28; test: Anticancer activity against human SK-MEL-28 cells assessed as cell doubling measured for 72 hrs by DAPI staining based analysis; type: functional
[19] = system: A549; test: Antitumor activity against human A549 cells in xenograft model assessed as difference between median time to endpoint time of treated versus control group at 62.5 mg/kg; type: functional
[20] = system: SK-MEL3; test: Anticancer activity against human SK-MEL3 cells assessed as cell growth inhibition measured after 72 hrs by DAPI staining based analysis; type: functional
[21] = system: NCI-H2171; test: Anticancer activity against human NCI-H2171 cells assessed as cell doubling measured for 72 hrs by DAPI staining based analysis; type: functional
[22] = system: SW1417; test: Anticancer activity against human SW1417 cells assessed as cell growth inhibition measured after 72 hrs by DAPI staining based analysis; type: functional
[23] = system: YAPC; test: Anticancer activity against human YAPC cells assessed as cell growth inhibition measured after 72 hrs by DAPI staining based analysis; type: functional
[24] = system: SF-295; test: Anticancer activity against human SF-295 cells assessed as cell growth inhibition measured after 72 hrs by DAPI staining based analysis; type: functional
[25] = system: CAL-62; test: Anticancer activity against human CAL-62 cells assessed as cell doubling measured for 72 hrs by DAPI staining based analysis; type: functional
[26] = system: A 172; test: Anticancer activity against human A-172 cells assessed as cell doubling measured for 72 hrs by DAPI staining based analysis; type: functional
[27] = system: SCC-4; test: Anticancer activity against human SCC-4 cells assessed as cell growth inhibition measured after 72 hrs by DAPI staining based analysis; type: functional
[28] = system: NCI-H596; test: Anticancer activity against human NCI-H596 cells assessed as cell doubling measured for 72 hrs by DAPI staining based analysis; type: functional
[29] = system: SCC-15; test: Anticancer activity against human SCC-15 cells assessed as cell growth inhibition measured after 72 hrs by DAPI staining based analysis; type: functional
[30] = system: HEC-1B cell line; test: Anticancer activity against human HEC-1B cells assessed as cell growth inhibition measured after 72 hrs by DAPI staining based analysis; type: functional
[31] = system: MDA-MB-175-VII; test: Anticancer activity against human MDA-MB-175-VII cells assessed as cell growth inhibition measured after 72 hrs by DAPI staining based analysis; type: functional
[32] = system: HCC1143; test: Anticancer activity against human HCC1143 cells assessed as cell growth inhibition measured after 72 hrs by DAPI staining based analysis; type: functional; summary of the method: as §1
[33] = system: MV4-11; test: Anticancer activity against human MV4-11 cells assessed as cell doubling measured for 72 hrs by DAPI staining based analysis; type: functional
[34] = system: NCI-H460; test: Anticancer activity against human NCI-H460 cells assessed as cell doubling measured for 72 hrs by DAPI staining based analysis; type: functional
[35] = system: SNU1; test: Anticancer activity against human SNU1 cells assessed as cell growth inhibition measured after 72 hrs by DAPI staining based analysis; type: functional
[36] = system: NCI-H209; test: Anticancer activity against human NCI-H209 cells assessed as cell doubling measured for 72 hrs by DAPI staining based analysis; type: functional
[37] = system: ARH-77; test: Anticancer activity against human ARH-77 cells assessed as cell doubling measured for 72 hrs by DAPI staining based analysis; type: functional
[38] = Anticancer activity against human MV-522 cells assessed as cell growth inhibition measured after 72 hrs by DAPI staining based analysis; type: functional; conditions: MV522
[39] = Anticancer activity against human C4-1 cells assessed as cell growth inhibition measured after 72 hrs by DAPI staining based analysis; type: functional
Summary of the method: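 Cells were seeded, and DNA content at 24 h after seeding (T0) was read by imaging of fixed, DAPI-stained cells. Cells were then exposed to a range of drug concentrations for a further 72 h (T72) and DNA content was read again. T72 values were normalized to T0, and GI50 was taken from curve fits as the concentration giving 50% growth inhibition relative to T0 and Ymax.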

[40] = target: Centromere-associated protein E (Homo sapiens, UniProt Q02224, I182L); test: Binding affinity to human CENP-E I182L mutant assessed as inhibition constant
[41] = Antitumor activity against human MV-522 cells in xenograft model assessed as tumor growth delay at 125 mg/kg relative to control; type: functional
[42] = system: NCI-H187; test: Anticancer activity against human NCI-H187 cells assessed as cell growth inhibition measured after 72 hrs by DAPI staining based analysis; type: functional

Chain of Centromere-associated protein E (Homo sapiens, UniProt Q02224, I182L/K184T/T183A) (Q02224 whole entry I182L/T183A/K184T): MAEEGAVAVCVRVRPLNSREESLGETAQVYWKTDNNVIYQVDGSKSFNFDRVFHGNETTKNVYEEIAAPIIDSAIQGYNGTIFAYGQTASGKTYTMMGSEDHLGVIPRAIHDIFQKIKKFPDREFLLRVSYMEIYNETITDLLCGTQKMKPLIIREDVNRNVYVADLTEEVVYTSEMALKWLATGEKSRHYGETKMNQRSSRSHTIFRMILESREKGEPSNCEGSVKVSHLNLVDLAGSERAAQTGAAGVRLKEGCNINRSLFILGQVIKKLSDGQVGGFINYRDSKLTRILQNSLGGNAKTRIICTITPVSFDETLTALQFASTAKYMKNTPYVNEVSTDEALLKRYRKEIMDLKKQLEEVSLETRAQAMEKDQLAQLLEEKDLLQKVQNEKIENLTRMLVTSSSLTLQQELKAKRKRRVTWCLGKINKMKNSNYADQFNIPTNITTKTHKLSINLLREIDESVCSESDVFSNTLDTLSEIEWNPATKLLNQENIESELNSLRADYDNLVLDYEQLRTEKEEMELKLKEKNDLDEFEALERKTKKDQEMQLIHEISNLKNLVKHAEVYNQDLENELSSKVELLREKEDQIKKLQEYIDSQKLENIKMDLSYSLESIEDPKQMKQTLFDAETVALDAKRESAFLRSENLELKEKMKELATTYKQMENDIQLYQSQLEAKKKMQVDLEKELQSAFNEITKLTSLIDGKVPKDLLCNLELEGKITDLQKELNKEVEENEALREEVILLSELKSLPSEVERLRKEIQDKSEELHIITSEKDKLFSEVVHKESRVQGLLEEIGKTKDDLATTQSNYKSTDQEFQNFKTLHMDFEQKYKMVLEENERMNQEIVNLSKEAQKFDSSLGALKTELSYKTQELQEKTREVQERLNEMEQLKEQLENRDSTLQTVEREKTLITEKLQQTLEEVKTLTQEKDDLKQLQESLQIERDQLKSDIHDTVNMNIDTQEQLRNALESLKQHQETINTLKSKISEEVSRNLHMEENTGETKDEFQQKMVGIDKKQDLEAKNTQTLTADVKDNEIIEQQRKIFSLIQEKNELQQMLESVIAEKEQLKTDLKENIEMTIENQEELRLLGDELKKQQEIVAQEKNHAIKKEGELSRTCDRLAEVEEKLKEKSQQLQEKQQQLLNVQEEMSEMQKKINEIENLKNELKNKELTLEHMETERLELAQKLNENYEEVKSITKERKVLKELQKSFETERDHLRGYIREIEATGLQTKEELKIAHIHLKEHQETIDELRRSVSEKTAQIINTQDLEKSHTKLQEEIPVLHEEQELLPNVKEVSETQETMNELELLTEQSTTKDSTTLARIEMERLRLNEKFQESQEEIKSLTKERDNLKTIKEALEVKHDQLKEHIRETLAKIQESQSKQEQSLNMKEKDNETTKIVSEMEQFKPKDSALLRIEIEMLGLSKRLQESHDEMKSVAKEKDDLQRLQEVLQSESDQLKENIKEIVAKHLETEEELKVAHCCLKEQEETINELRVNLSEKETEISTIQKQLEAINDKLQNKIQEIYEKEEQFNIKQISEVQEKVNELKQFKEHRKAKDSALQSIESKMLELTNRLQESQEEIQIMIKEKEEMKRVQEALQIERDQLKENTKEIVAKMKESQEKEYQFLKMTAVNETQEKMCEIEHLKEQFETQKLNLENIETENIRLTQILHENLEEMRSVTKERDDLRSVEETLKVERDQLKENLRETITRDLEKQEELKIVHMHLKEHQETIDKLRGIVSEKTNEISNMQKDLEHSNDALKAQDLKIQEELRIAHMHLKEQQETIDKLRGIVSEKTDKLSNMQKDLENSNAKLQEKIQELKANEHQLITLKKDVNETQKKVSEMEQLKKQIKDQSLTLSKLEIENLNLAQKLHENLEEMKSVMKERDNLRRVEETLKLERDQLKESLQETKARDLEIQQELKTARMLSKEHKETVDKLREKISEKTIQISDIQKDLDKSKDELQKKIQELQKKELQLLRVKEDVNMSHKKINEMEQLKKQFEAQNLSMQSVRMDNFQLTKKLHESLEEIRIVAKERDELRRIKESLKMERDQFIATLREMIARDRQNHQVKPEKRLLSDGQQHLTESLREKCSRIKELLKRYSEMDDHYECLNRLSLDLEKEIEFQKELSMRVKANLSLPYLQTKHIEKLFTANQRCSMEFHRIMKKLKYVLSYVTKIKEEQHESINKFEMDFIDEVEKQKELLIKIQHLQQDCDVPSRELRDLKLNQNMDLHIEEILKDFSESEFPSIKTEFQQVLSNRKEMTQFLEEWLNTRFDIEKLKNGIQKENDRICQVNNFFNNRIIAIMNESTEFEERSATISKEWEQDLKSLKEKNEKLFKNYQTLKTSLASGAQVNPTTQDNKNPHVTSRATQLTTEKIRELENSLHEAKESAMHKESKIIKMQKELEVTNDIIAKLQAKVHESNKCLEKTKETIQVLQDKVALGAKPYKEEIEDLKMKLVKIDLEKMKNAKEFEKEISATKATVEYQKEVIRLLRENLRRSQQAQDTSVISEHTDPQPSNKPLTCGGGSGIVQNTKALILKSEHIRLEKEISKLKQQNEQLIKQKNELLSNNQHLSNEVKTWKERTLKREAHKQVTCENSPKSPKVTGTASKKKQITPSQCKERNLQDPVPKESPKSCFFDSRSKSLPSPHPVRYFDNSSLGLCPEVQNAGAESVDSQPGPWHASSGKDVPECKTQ
Chain of Centromere-associated protein E (Homo sapiens, UniProt Q02224, I182L) (Q02224 whole entry I182L): as the sequence (Q02224 whole entry I182L/T183A/K184T) above, with A183T, T184K counted along it

Ki [3]: 64 nM | GI50 [8]: 50 nM | GI50 [20]: 30 nM | GI50 [22]: 29 nM | GI50 [31]: 23 nM | GI50 [32]: 27 nM | GI50 [35]: > 10000 nM | Ki [40]: 14 nM | GI50 [42]: 68 nM
SMILES: CC(C)Oc1ccc(C(=O)N[C@H](CNC(=O)CN(C)C)Cc2ccc(-c3cn4cccc([C@H](C)O)c4n3)cc2)cc1Cl [GSK-923295A]
GI50 [1]: 28 nM | Activity [2]: 1.78 | Activity [4]: 1.74 | GI50 [5]: 40 nM | GI50 [6]: 50 nM | Activity [7]: 4.17 | GI50 [9]: 22 nM | Activity [10]: 1.74 | Activity [11]: 1.95 | GI50 [12]: 5030 nM | Activity [13]: 2.09 | Activity [14]: 2.92 | Activity [15]: 3.17 | Activity [16]: 2.48 | Activity [17]: 2.73 | Activity [18]: 2.43 | Time [19]: 3.7 days | Activity [21]: 1.39 | GI50 [23]: 59 nM | GI50 [24]: 35 nM | Activity [25]: 3.31 | Activity [26]: 1.84 | GI50 [27]: 28 nM | Activity [28]: 1.31 | GI50 [29]: 63 nM | GI50 [30]: 28 nM | Activity [33]: 1.79 | Activity [34]: 3.86 | Activity [36]: 1.12 | Activity [37]: 1.62 | GI50 [38]: 48 nM | GI50 [39]: 42 nM | Activity [41]: 104%
